# Key:
# [1] = target: Glucose-6-phosphate 1-dehydrogenase (Homo sapiens, UniProt P11413); assay: Inhibition of human glucose-6-phosphate dehydrogenase after 90 mins by resazurin/diaphorasecoupled assay
# Summary of the method: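 Dose response with a top final concentration of […] and 0.8% final DMSO, in 50 mM Tris pH 7.5, 0.005% Tween 20 and 1 mg/mL BSA. The enzyme solution held 0.05 μg/mL hG6PD. The substrate solution held 0.64 mM G6P, 12 μM NADP+, 6.6 mM MgCl2, 2 U/mL diaphorase and 0.28 mM resazurin.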
# [2] = target: T1, Glucose-6-phosphate 1-dehydrogenase (Plasmodium falciparum, UniProt Q25856); assay: Inhibition of Plasmodium falciparum glucose-6-phosphate dehydrogenase after 45 mins by orthogonal assay
# T1 sequence (Q25856 whole entry): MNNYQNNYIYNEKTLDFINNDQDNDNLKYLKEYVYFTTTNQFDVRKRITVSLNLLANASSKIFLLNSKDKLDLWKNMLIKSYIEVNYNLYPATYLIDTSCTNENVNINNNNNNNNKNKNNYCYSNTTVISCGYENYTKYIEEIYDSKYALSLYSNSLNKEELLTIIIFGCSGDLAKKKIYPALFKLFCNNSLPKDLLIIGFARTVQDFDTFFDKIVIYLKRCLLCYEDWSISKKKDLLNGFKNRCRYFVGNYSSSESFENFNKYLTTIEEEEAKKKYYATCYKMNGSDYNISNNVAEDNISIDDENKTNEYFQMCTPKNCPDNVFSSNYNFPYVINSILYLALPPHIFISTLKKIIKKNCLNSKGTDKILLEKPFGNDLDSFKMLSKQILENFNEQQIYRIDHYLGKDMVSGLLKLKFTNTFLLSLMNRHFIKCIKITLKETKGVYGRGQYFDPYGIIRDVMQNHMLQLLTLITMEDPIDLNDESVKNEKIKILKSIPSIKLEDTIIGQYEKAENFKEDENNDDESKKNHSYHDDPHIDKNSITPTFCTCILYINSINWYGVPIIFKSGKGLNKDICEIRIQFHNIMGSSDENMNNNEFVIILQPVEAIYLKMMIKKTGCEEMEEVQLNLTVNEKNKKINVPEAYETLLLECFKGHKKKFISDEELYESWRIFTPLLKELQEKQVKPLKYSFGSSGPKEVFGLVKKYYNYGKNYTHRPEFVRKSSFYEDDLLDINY
# Summary of the method: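 Direct NADPH read without coupling: PfGluPho (0.4 μg/mL enzyme solution) in 50 mM Tris pH 7.5, 0.005% Tween 20, 1 mg/mL BSA; substrate 40 μM G6P, 6 μM NADP+, 6.6 mM MgCl2.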
# [3] = target: T1, Glucose-6-phosphate 1-dehydrogenase; assay: Inhibition of Plasmodium falciparum glucose-6-phosphate dehydrogenase after 2 hrs by resazurin/diaphorasecoupled assay
# Sequence of Glucose-6-phosphate 1-dehydrogenase (Homo sapiens, UniProt P11413) (P11413 whole entry): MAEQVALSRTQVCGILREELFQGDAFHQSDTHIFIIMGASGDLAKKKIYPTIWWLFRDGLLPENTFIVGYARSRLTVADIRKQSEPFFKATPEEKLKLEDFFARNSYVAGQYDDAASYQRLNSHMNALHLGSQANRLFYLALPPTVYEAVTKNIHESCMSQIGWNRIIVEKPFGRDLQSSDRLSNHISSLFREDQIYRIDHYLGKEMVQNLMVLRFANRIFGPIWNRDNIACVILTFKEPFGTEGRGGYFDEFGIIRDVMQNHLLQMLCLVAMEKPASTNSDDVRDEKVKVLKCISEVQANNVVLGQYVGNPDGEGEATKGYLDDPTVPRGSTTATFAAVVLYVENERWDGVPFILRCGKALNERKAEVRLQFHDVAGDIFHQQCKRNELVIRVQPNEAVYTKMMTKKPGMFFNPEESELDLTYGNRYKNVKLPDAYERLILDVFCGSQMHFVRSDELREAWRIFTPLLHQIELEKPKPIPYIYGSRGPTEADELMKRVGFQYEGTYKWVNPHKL
SMILES,IC50 [1],IC50 [2],IC50 [3]
O=C1Nc2cc(C(=O)NCC3CCCN3)ccc2S/C1=C\c1ccccc1F (configuration not stated),> 80 µM,–,–
O=C1Nc2cc(C(=O)NCCN3CCOCC3)ccc2S/C1=C\c1ccccc1F,> 80 µM,> 80 µM,> 80 µM
CN(C)CCNC(=O)c1ccc2c(c1)NC(=O)/C(=C/c1ccccc1F)S2 (stereo in doubt; 17),> 80 µM,–,–
CCN1CCCC1CNC(=O)c1ccc2c(c1)NC(=O)C(Cc1ccccc1F)S2 (configuration not stated),> 80 µM,–,> 80 µM
O=C1Nc2cc(C(=O)NCCN3CCCCC3)ccc2S/C1=C\c1ccccc1F,> 80 µM,24 µM,21.6 µM
CN(C)c1ccccc1CNC(=O)c1ccc2c(c1)NC(=O)/C(=C/c1ccccc1F)S2,> 80 µM,67.8 µM,> 80 µM
O=C1Nc2cc(C(=O)NCCN3CCCCCC3)ccc2S/C1=C\c1ccccc1Cl,> 80 µM,> 80 µM,40.9 µM
O=C1Nc2cc(C(=O)NCCCN3CCCC3)ccc2S/C1=C\c1ccccc1,> 80 µM,22.3 µM,9.3 µM
CC(C)(C)OC(=O)N1CCCC1CNC(=O)c1ccc2c(c1)NC(=O)/C(=C/c1ccccc1F)S2 (configuration not stated),> 80 µM,24.4 µM,> 80 µM
CCCN1CCCC1CNC(=O)c1ccc2c(c1)NC(=O)/C(=C/c1ccccc1F)S2 (configuration not stated),> 80 µM,–,–
CCN(CC)CCNC(=O)c1ccc2c(c1)NC(=O)/C(=C/c1ccccc1Cl)S2,> 80 µM,44.9 µM,16.2 µM
CCN1CCCC1CNC(=O)c1ccc2c(c1)NC(=O)/C(=C/c1ccc(C)cc1)S2 (configuration not stated),> 80 µM,–,–
Cc1cccc(/C=C2\Sc3ccc(C(=O)NCCN4CCCC4)cc3NC2=O)c1,> 80 µM,8.8 µM,11.8 µM
COc1ccc(/C=C2\Sc3ccc(C(=O)NCCN(C)C)cc3NC2=O)cc1,> 80 µM,> 80 µM,> 80 µM
CCN1CCCC1CNC(=O)c1ccc2c(c1)NC(=O)/C(=C/c1ccccc1F)S2 (racemic),> 80 µM,1.37 µM,1.75 µM
O=C1Nc2cc(C(=O)NCCN3CCCCCC3)ccc2S/C1=C\c1ccccc1F,> 80 µM,11 µM,46.6 µM
CCN1CCCC1CNC(=O)c1ccc2c(c1)NC(=O)/C(=C/c1ccccc1)S2 (configuration not stated),> 80 µM,–,–
COc1cccc(/C=C2\Sc3ccc(C(=O)NCCN4CCCCCC4)cc3NC2=O)c1,> 80 µM,58.5 µM,> 80 µM
O=C1Nc2cc(C(=O)NCCN3CCCC3)ccc2S/C1=C\c1ccccc1Cl,> 80 µM,> 80 µM,11.1 µM
O=C1Nc2cc(C(=O)NCCN3CCCC3)ccc2S/C1=C\c1ccccc1F (stereo in doubt; 28),> 80 µM,–,–
O=C1Nc2cc(C(=O)NCCN3CCCC3)ccc2S/C1=C\c1ccccc1F (stereo in doubt; 29),> 80 µM,–,–
CCN1CCCC1CNC(=O)c1ccc2c(c1)NC(=O)/C(=C/c1ccc(F)cc1)S2 (configuration not stated),> 80 µM,2.06 µM,1.41 µM
CCCN(CCC)CCNC(=O)c1ccc2c(c1)NC(=O)/C(=C/c1ccccc1)S2,> 80 µM,27.2 µM,> 80 µM
O=C1Nc2cc(C(=O)NCc3ccccc3)ccc2S/C1=C\c1ccccc1F,> 80 µM,> 80 µM,> 80 µM

SMILES,IC50 [1],IC50 [2],IC50 [3]
CN1CCCC1CCNC(=O)c1ccc2c(c1)NC(=O)/C(=C/c1ccccc1F)S2 (configuration not stated),> 80 µM,45.2 µM,22.7 µM
CCN1CCC[C@H]1CNC(=O)c1ccc2c(c1)NC(=O)/C(=C/c1ccccc1F)S2,> 80 µM,4.7 µM,6.6 µM
COc1ccc(/C=C2\Sc3ccc(C(=O)NCCN4CCCC4)cc3NC2=O)cc1,> 80 µM,> 80 µM,49.7 µM
CCN1CCCC1CNC(=O)c1ccc2c(c1)NC(=O)/C(=C/c1c(F)cccc1F)S2 (configuration not stated),> 80 µM,–,–
CCN(CC)CCNC(=O)c1ccc2c(c1)NC(=O)/C(=C/c1ccc(OC)c(OC)c1)S2,> 80 µM,24.5 µM,60 µM
CN(C)CCNC(=O)c1ccc2c(c1)NC(=O)/C(=C/c1cccc(Cl)c1)S2,> 80 µM,43.6 µM,60 µM
CCN1CCCC1CNC(=O)c1ccc2c(c1)NC(=O)/C(=C/c1ccccc1C)S2 (configuration not stated),> 80 µM,5.01 µM,5.93 µM
CCN1CCCC1CNC(=O)c1ccc2c(c1)NC(=O)/C(=C/c1ccccc1OC)S2 (configuration not stated),> 80 µM,11.3 µM,9.79 µM
NC1CCN(C(=O)c2ccc3c(c2)NC(=O)/C(=C/c2ccccc2F)S3)C1 (configuration not stated),> 80 µM,35 µM,45 µM
CCN(CC)CCNC(=O)c1ccc2c(c1)NC(=O)/C(=C/c1cccc(C)c1)S2,> 80 µM,–,–
COc1ccc(/C=C2\Sc3ccc(C(=O)NCCN4CCCCCC4)cc3NC2=O)cc1,> 80 µM,> 80 µM,> 80 µM
CCCN(CCC)CCNC(=O)c1ccc2c(c1)NC(=O)/C(=C/c1ccc(C)cc1)S2,> 80 µM,45.9 µM,> 80 µM
CCN1CCCC1CNC(=O)c1ccc2c(c1)NC(=O)/C(=C/c1cccc(F)c1)S2 (configuration not stated),> 80 µM,–,–
CCN(CC)CCNC(=O)c1ccc2c(c1)NC(=O)/C(=C/c1ccccc1F)S2 (stereo in doubt; 22),> 80 µM,4.8 µM,6.9 µM
CCN1CCCC1CNC(=O)c1ccc2c(c1)NC(=O)/C(=C/c1ccccc1Cl)S2 (configuration not stated),> 80 µM,3.3 µM,2.56 µM
CCN(CC)CCNC(=O)c1ccc2c(c1)NC(=O)/C(=C/c1ccccc1)S2,> 80 µM,18.4 µM,8.8 µM
CCN1CCCC1CNC(=O)c1ccc2c(c1)NC(=O)/C(=C/c1cccc(F)c1F)S2 (configuration not stated),> 80 µM,–,–
CN(C)CCNC(=O)c1ccc2c(c1)NC(=O)/C(=C/c1ccccc1F)S2 (stereo in doubt; 16),> 80 µM,–,–
O=C1Nc2cc(C(=O)NCCCN3CCCC3)ccc2S/C1=C\c1cccc(Cl)c1,> 80 µM,–,–
CCN(CC)CCNC(=O)c1ccc2c(c1)NC(=O)/C(=C/c1ccccc1F)S2 (stereo in doubt; 21),> 80 µM,9.4 µM,7.4 µM
CCN1CCCC1CNC(=O)c1ccc2c(c1)NC(=O)/C(=C/c1ccc3ccccc3c1)S2 (configuration not stated),> 80 µM,2.88 µM,2.39 µM
CCN1CCCC1CNC(=O)c1ccc2c(c1)NC(=O)/C(=C/c1cccc3ccccc13)S2 (configuration not stated),> 80 µM,4.2 µM,4.28 µM
CCN1CCCC1CNC(=O)c1ccc2c(c1)NC(=O)CS2 (configuration not stated),–,–,> 80 µM
